Screens from PubChem.
This excerpt belongs to a sample that is enriched for hits.
CHOP UPR activ – activators of apoptotic arm of unfolded protein response (CHOP); CHO-CHOP luciferase reporter, UPR activation, luminescence; percent of tunicamycin response over DMSO baseline; activation, % at 10 µM; hit rate 0.34% among 330,000;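 active means at 10 µM dose, activation of 40% or more, normalized to positive control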;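 further: 100% = tunicamycin at 10 µg/mL and 0% = DMSO alone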
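System: CHO CHOP reporter cells. Amount: 500 cells per well. Buffer or medium: F12 medium, 10% FBS. Compound dosing: one dose, 10 µM in 0.5% DMSO. Incubation: 6 h compound exposure at 37 °C after overnight seeding. Technique: Steady-Glo luciferase luminescence. Benchmarks: tunicamycin and DMSO controls.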
Bfl-1 A1 inh – inhibitors of the anti-apoptotic protein A1, read as caspase activation; MEF A1-2A-BIM cells, Caspase-Glo 3/7 luminescence, 3 h; percent of clofoctol response, vehicle zero; caspase activation, % (no concentration beside the values); hit rate 0.066% among 330,000; AID 2462;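 active means over half of replicate activation scores above 10%, or exactly half above 10 with the replicate mean above 10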
CHOP inh – CHOP inhibition in unfolded protein response; CHO-K1 CHOP-promoter luciferase, tunicamycin-induced, 15-18 h; hit rate 3.8% among 220,000; inhibition, % at 10 µM;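 active means compounds that reduced the stress-induced luciferase reporter signal by more than about 70% of percent inhibition, limit read from the data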;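 further: 0% = tunicamycin plus vehicle and 100% = wells without tunicamycin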
XBP1 UPR activ – activators of adaptive arm of unfolded protein response (XBP1) | activation, % at 20 µM | hit rate 0.33% among 330,000 | CHO-XBP1 luciferase reporter, IRE1-XBP1 UPR activation, luminescence; percent of tunicamycin response, DMSO as zero | AID 463104;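 active means versus positive control, 20 µM dose yields 30% or more activation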;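 further: 100% = tunicamycin at 10 µg/mL and 0% = DMSO only wells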
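Material – CHO cell line with stable XBP1 luciferase reporter · Buffer or medium – F12 plus 10% FBS · Compound – single point, 20 µM final compound, 1% DMSO · Schedule – 16-18 h cell attachment at 37 °C, then 6 h compound exposure · Signal – Steady-Glo luminescence read · Benchmarks – high control tunicamycin 10 µg/mL final, low control DMSO vehicle only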
* hit, by the source's call; ? = inconclusive; . = no result shown.

SMILES | CHOP UPR activ | Bfl-1 A1 inh | CHOP inh | XBP1 UPR activ
COc1cccc(-c2c(-c3cc(OC)cc(OC)c3)n(C)c3ccc(-c4cnc(OC)nc4)cc23)c1 | 1 | -1 | . | -1
O=C(O)c1ccc(C(=O)C(=O)c2ccccc2)cc1 | 2 | -5 | 7 | 0
Cc1cc(NC(=O)c2ccc(C)o2)no1 | -1 | -3 | . | 0
O=C(c1cccs1)N1N=C(c2ccccc2)CC1c1ccccc1 (stereo not drawn) | -1 | 1 | 78* | 3
C=CCOc1ccccc1CNc1ccccc1C | 0 | 0 | 70* | -3
Cc1cc(C)nc(NS(=O)(=O)c2ccc(NC(=O)CCC3COc4ccccc4O3)cc2)n1 (stereo not drawn) | -4 | -1 | 77* | 0
N#CC1=C(N)OC2=C(CCc3ccccc32)C1c1ccccc1 (stereo not drawn) | 5 | 1 | 100* | 26
Cc1cc(Br)c(OCc2ccc(C(=O)N/N=C3\CC(=O)CC(C)(C)C3)cc2)c(Br)c1 | 2 | 0 | 91* | -2
Cc1cc(C)nc(NS(=O)(=O)c2ccc(NC(=S)NC(=O)C3CCCC3)cc2)n1 | 1 | 0 | 72* | 0
COc1ccc(Sc2nnc(-c3ccccc3)cc2C#N)cc1 | 0 | -1 | 90* | -2
O=C(Nc1ccccc1NC(=O)c1c(F)c(F)c(F)c(F)c1F)c1c(F)c(F)c(F)c(F)c1F | 2 | 2 | 77* | -1
Cc1ccccc1Cn1cc(NC(=O)c2cc3nc(-c4ccco4)cc(C(F)(F)F)n3n2)cn1 | -1 | 0 | -26 | -3
Cc1ccc(C2c3c(oc4ccccc4c3=O)C(=O)N2c2nnc(C(C)C)s2)o1 (stereo not drawn) | -1 | -1 | 85* | 3
Cc1ccc(-c2nc(NC(=O)c3ccc(S(=O)(=O)N(CCC#N)CCC#N)cc3)sc2-c2ccccc2)cc1 | 1 | 1 | 5 | -1
O=C(CN1C(=O)/C(=C\c2cccc(Cl)c2)Oc2ccccc21)N1CCN(c2ccccn2)CC1 | 5 | 0 | 100* | 29
O=C(CN1CCCCC1)Nc1ccc(NC(=O)c2ccc(Cl)cc2)cc1Cl | 2 | -1 | 85* | 18
O=C(Nc1nc2ccccc2s1)C1CCN(S(=O)(=O)c2cc([N+](=O)[O-])ccc2Cl)CC1 | 6 | -1 | 83* | 5
O=C(O)COc1ccccc1/C=N/NC(=O)CSc1nnc(SCc2ccc(Cl)cc2)s1 | -1 | -1 | 12 | -3
NS(=O)(=O)c1ccc(NCc2cc(Cl)ccc2OCc2ccccc2F)cc1 | 2 | 2 | 70* | 1
COc1ccc(/C=C/C(=O)Nc2sc(Cc3ccccc3)c(C)c2C(N)=O)cc1 | 6 | 0 | 75* | 6
COc1ccc(S(=O)(=O)N(CCc2ccccc2)CC(=O)N/N=C/c2ccc3c(c2)OCO3)cc1 | 1 | 1 | 33 | 0
CCn1c(O)c(/C=C2\C=Nc3ccccc32)sc1=Nc1ccccc1 | 2 | 0 | 79* | 9
O=C(c1cc2ccccc2o1)N1CCN(c2ccccc2Cl)CC1 | -1 | 1 | 82* | 1
Cc1cccc(Nc2nc(-c3ccc(O)c(O)c3)cs2)n1 | 100* | -1 | . | 17
c1ccc(Nc2cccc3c(Nc4ccccc4)cccc23)cc1 | 3 | 2 | 79* | 0
SMILES | CHOP UPR activ | Bfl-1 A1 inh | CHOP inh | XBP1 UPR activ
O=c1[nH]nc(CNc2ccc(Cl)cc2Cl)c2ccccc12 | -1 | 1 | 71* | -1
COc1cc(C(=O)O)ccc1Cl | 0 | 0 | -3 | 0
C=C(C)c1cccc(C(C)(C)NC(=O)Nc2ccc(Cl)cn2)c1 | 1 | 0 | 78* | -1
CCOC(=O)c1ccccc1NC(=O)C1COc2ccccc2O1 (stereo not drawn) | 6 | -1 | 74* | 6
CC(C)Oc1ccc(NC(=O)CCC(=O)O)cc1 | -3 | 0 | -7 | -1
CCCc1cc(-c2n[nH]c(C)c2-c2ccc(C(=O)OCC)o2)c(O)cc1O | 1 | 0 | 71* | -1
COc1ccc(Cc2nnc(-c3ccccc3)o2)cc1 | 6 | -1 | -15 | 2
Cc1cc2occ(CC(=O)Nc3nnc(C4CC4)s3)c2cc1C | 1 | 3 | 90* | 2
N#Cc1c(Cl)nc2c(c1C#N)CCCC2 | 0 | -1 | 10 | 2
c1ccc(Nc2ccccc2)cc1 | 0 | 2 | . | 1
NC(=O)c1sc2nc3c(c(-c4cccs4)c2c1N)CCCC3 | . | . | 76* | .
Cn1c(SCCOc2ccccc2Cl)nnc1-c1ccncc1 | -1 | 1 | 2 | -2
Cc1nnc(NC(=O)c2ccc3c(c2)OCO3)s1 | 5 | -6 | 1 | -1
CCOc1cccc2cc(-c3cn4cc(C)ccc4n3)c(=O)oc12 | -1 | -4 | 83* | 1
COc1cc2c3c(c1)-c1c(sn(-c4cc(OC)ccc4OC)c1=S)C(C)(C)N3C(=O)C2=O | 2 | 0 | 2 | 1
O=C(O)c1cc(-c2ccc(O)cc2)nc2ccccc12 | -1 | ? | 11 | -1
NC(=S)N1OC[C@@H]2COc3ccc4ccccc4c3[C@@H]21 | -6 | -1 | 77* | -4
CCOc1ccc(N(CC(=O)Nc2ccccc2OC)S(=O)(=O)c2ccccc2)cc1 | 3 | 0 | . | 27
CNS(=O)(=O)c1cccc(C(=O)OCC(=O)N2c3ccccc3CC2C)c1 (stereo not drawn) | 1 | -2 | 18 | 0
CCn1c(COc2ccccc2C)nnc1SCC(=O)Nc1ccc2c(c1)OCCO2 | 0 | . | 35 | -3
Cc1cc(C(C)(C)C)oc1C(=O)O | 0 | 0 | 12 | 0
Cc1cccc(C)c1NC(=S)N(CCN(C)C)C(C)c1cccnc1 (stereo not drawn) | -1 | 0 | 8 | -1
CC(=O)Nc1ccc(S(=O)(=O)N(CCCN2CCOCC2)Cc2cccs2)cc1 | 0 | -1 | 3 | 2
COc1cc(OC)cc(-c2cc3nc(C)c(CCC(=O)O)c(C)n3n2)c1 | . | -9 | 95* | .
Cc1ccc(C)c(NC(=S)NC(NC(=O)N(C)C)C(Cl)(Cl)Cl)c1 (stereo not drawn) | -1 | 0 | -16 | -3
SMILES | CHOP UPR activ | Bfl-1 A1 inh | CHOP inh | XBP1 UPR activ
CCC(Sc1nc2cc(OC)c(OC)cc2c(=O)n1Cc1ccco1)C(=O)NCCOC (stereo not drawn) | -1 | 1 | -21 | 3
S=C(NNc1ccnc2cc(Cl)ccc12)Nc1ccc(Cl)cc1Cl | 7 | 1 | 96* | 9
O=C1CCCC(=O)N1c1ccc(N2CCN(c3ccccc3)CC2)c([N+](=O)[O-])c1 | -1 | 0 | 11 | -1
Cc1nc(Nc2ccc(Cl)c(Cl)c2)sc1C(=O)Nc1ccccc1 | 5 | 2 | 96* | 4
Cc1ccc(NC(=O)c2csc(-c3ccccc3)c2C)cc1 | . | . | 100* | .
CSc1nsc(N/N=C/c2ccccc2)c1C#N | 2 | -1 | 59 | -3
CCOc1ccccc1C(=O)Nc1nncs1 | -1 | 0 | 19 | 1
